# Published values from different studies.
# HCK: Tyrosine-protein kinase HCK (HCK, Homo sapiens, UniProt P08631)
SMILES,target,read-out,action,method,tested at,measurement,value
CCN(CC)CCNC(=O)c1c(C)[nH]c(/C=C2\C(=O)Nc3ccc(F)cc32)c1C,HCK,enzyme activity,inhibitor,,0.3 µM,inhibition,22%
CNCc1ccccc1-c1csc([C@H](C)Nc2nc(C)nc3cc(OC)c(OC)cc23)c1,HCK,cell-free assay,,competition with immobilised ligand,1 µM,remaining binding,98%
O=C(Nc1cnn(-c2csc(C(=O)NC3COC3)c2)c1)Nc1ccccc1Cl,HCK,enzyme activity,inhibitor,,5 µM,remaining activity,94%
CNc1cccc2cc(C(=O)Nc3ccc(C(=O)O)cc3)c(=O)[nH]c12,HCK,enzyme activity,inhibitor,,10 µM,inhibition,-12%
O=C1Nc2ccc(Cl)cc2C1=Cc1cc(Cl)c(O)c(Cl)c1,HCK,cell-free assay,,,0.5 µM,remaining signal,83.2%
O=C(Nc1ccc(Oc2ccc(F)cc2)cc1)N1CCc2ncccc2[C@H]1c1ccc(F)cc1,HCK,cell-free assay,,competition with immobilised ligand,1 µM,remaining binding,100%
CNC(=O)c1cc2c(Oc3ccc(NC(=O)C4(C(=O)Nc5ccc(F)cc5)CC4)cc3)ccnc2cc1OC,"Tyrosine-protein kinase HCK, phosphorylated (HCK, Homo sapiens, UniProt P08631)",enzyme activity,inhibitor,radiometric,1 µM,inhibition,88%
C[C@H](c1ccnc(Nc2nc3ccc(-c4cc(N(C)C)ncn4)cc3[nH]2)c1)N1CCN(C(=O)CC(F)(F)F)CC1,HCK,cell-free assay,,competition with immobilised ligand,0.1 µM,remaining binding,91%
Cc1ccc(NC(=O)c2ccc(C)c(C(F)(F)F)c2)cc1C#Cc1nn(C2CCC(O)CC2)c2ncnc(N)c12 (stereo not drawn),HCK,cell-free assay,,,10 µM,remaining signal,0%
Cc1ccc(C(=O)NCc2ccsc2)cc1C#Cc1cn(C(C)C)c2ncnc(N)c12,HCK,enzyme activity,inhibitor,,1 µM,activity vs control,4%
Cc1ccc(NC(=O)c2ccc(CN3CCN(C)CC3)cc2)cc1Nc1nccc(-c2cncc(-c3oncc3C)c2)n1,HCK,enzyme activity,inhibitor,,0.5 µM,remaining activity,≤ 50%
Cc1ccc(Nc2nccc(N(C)c3ccc4c(C)n(C)nc4c3)n2)cc1S(N)(=O)=O,HCK,enzyme activity,inhibitor,,10 µM,inhibition,90%
CCCS(=O)(=O)Nc1ccc(F)c(C(=O)c2c[nH]c3ncc(-c4ccc(Cl)cc4)cc23)c1F,HCK,enzyme activity,inhibitor,,1 µM,inhibition,< 10%
COc1cc2ncnc(Nc3ccc(Oc4ccccc4)c(C)c3C)c2cc1OC,HCK,enzyme activity,inhibitor,,1 µM,inhibition,53%
Cc1ccc(C(=O)Nc2ccc(CN3CCN(C)CC3)c(C(F)(F)F)c2)cc1C#Cc1cnc2cccnn12,HCK,enzyme activity,,,23.5 nM,remaining activity,1.6%
CC(C)(O)[C@H]1CC[C@H](Nc2ccc3ncc(-c4cccc(C(F)(F)F)c4)n3n2)CC1,HCK,enzyme activity,inhibitor,,1 µM,remaining activity,40.5%
CCCOc1ccc([C@@H]2[C@@H](C(=O)O)[C@H](c3ccc4c(c3)OCO4)CN2CC(=O)Nc2c(CC)cccc2CC)cc1,HCK,cell-free assay,,competition with immobilised ligand,1 µM,remaining binding,92%
CNC(=O)c1cc(Oc2ccc(NC(=O)Nc3ccc(Cl)c(C(F)(F)F)c3)cc2)ccn1,HCK,cell-free assay,,,0.5 µM,remaining signal,90.3%
O=S(=O)(NC1CCC(c2cc(F)ccc2F)(S(=O)(=O)c2ccc(Cl)cc2)CC1)C(F)(F)F (stereo not drawn),HCK,cell-free assay,,competition with immobilised ligand,1 µM,remaining binding,85%
O=C1NC(=O)c2cc(Nc3ccc(F)cc3)c(Nc3ccc(F)cc3)cc21,HCK,cell-free assay,,,0.5 µM,remaining signal,88.3%
CNC(=O)c1ccc(Nc2ncc(C(F)(F)F)c(NCc3nccnc3N(C)S(C)(=O)=O)n2)cc1,HCK,cell-free assay,,competition with immobilised ligand,0.1 µM,remaining binding,100%
COc1cc2c(N3CCN(C(=O)Nc4ccc(OC(C)C)cc4)CC3)ncnc2cc1OCCCN1CCCCC1,HCK,cell-free assay,,,0.5 µM,remaining signal,93.2%
Cc1c(NC(=O)c2cc(C(N)=O)nc3cc(F)ccc23)c(C(F)(F)F)nn1Cc1ccc(C(C)(C)C)cc1,HCK,cell-free assay,,competition with immobilised ligand,1 µM,remaining binding,92%
CN(C)C1CCN(CC#Cc2nn(C3CCCC3)c3nc(NCc4ccccc4)ncc23)C1 (stereo not drawn),HCK,enzyme activity,inhibitor,FRET,1 µM,inhibition,2%
